Tests used:
Format in all cases: functional
[1] = system: K562; experiment: Growth inhibition of human K562 cells incubated for 48 hrs by sulforhodamine B assay; settings: K562, 48 h
Procedure, shortened: (§1)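 NCI-60 five-dose SRB assay in RPMI 1640 with 5% FBS, 37 °C, 5% CO2. Compound given at five tenfold dilutions, 0.01–100 µM, for 48 h. Adherent cells fixed with TCA, suspension cells with 16% final TCA. Bound SRB read at 515 nm and growth calculated against time-zero and untreated controls. GI50 taken from dose–response curves as the concentration giving a 50% decrease in net cell growth.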

[2] = system: KM12; experiment: Growth inhibition of human KM12 cells incubated for 48 hrs by sulforhodamine B assay; settings: KM12, 48 h; procedure, shortened: as §1
[3] = system: ACHN; experiment: Growth inhibition of human ACHN cells incubated for 48 hrs by sulforhodamine B assay
Procedure, shortened: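 NCI-60 five-dose mode: five tenfold dilutions (0.01, 0.1, 1, 10, 100 µM) are applied for 48 h to cells in RPMI 1640 with 5% FBS at 37 °C. Endpoint is TCA fixation with sulforhodamine B read at 515 nm. % growth comes from the 0 h and control absorbances. GI50 is the concentration giving a 50% reduction in net cell growth.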

[4] = system: PC-3; experiment: Growth inhibition of human PC3 cells incubated for 48 hrs by sulforhodamine B assay; settings: PC-3, 48 h
Procedure, shortened: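 NCI-60 five-dose SRB assay. Cells were exposed for 48 h to tenfold dilutions of 0.01, 0.1, 1, 10 and 100 µM, in RPMI 1640 with 5% FBS. Plates fixed with TCA at the time of drug addition served as the time-zero reference. GI50 is the concentration giving a 50% reduction in net growth. TGI is total growth inhibition. LC50 is a net 50% loss of the initial cells.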

[5] = system: SK-MEL-5; experiment: Growth inhibition of human SK-MEL-5 cells assessed as cell viability at 100 uM incubated for 48 hrs by sulforhodamine B assay; settings: SK-MEL-5, 48 h, read-out: Activity
[6] = system: NCI-H226; experiment: Growth inhibition of human NCI-H226 cells assessed as cell viability at 100 uM incubated for 48 hrs by sulforhodamine B assay; settings: NCI-H226, 48 h, read-out: Activity
[7] = system: DU-145; experiment: Growth inhibition of human DU145 cells assessed as cell viability at 1 uM incubated for 48 hrs by sulforhodamine B assay; settings: DU-145, 48 h, read-out: Activity
[8] = system: RXF 393; experiment: Growth inhibition of human RXF393 cells assessed as cell viability at 1 uM incubated for 48 hrs by sulforhodamine B assay; settings: RXF 393, 48 h, read-out: Activity
[9] = system: NCI/ADR-RES; experiment: Growth inhibition of human NCI/ADR-RES cells assessed as cell viability at 1 uM incubated for 48 hrs by sulforhodamine B assay; settings: read-out: Activity
[10] = system: SK-MEL-5; experiment: Growth inhibition of human SK-MEL-5 cells assessed as cell viability at 1 uM incubated for 48 hrs by sulforhodamine B assay; settings: SK-MEL-5, 48 h, read-out: Activity
[11] = system: Malme-3M; experiment: Growth inhibition of human MALME-3M cells assessed as cell viability at 1 uM incubated for 48 hrs by sulforhodamine B assay; settings: read-out: Activity
[12] = system: HCC 2998; experiment: Growth inhibition of human HCC2998 cells assessed as cell viability at 1 uM incubated for 48 hrs by sulforhodamine B assay; settings: HCC 2998, 48 h, read-out: Activity
[13] = system: NCI-H522; experiment: Growth inhibition of human NCI-H522 cells assessed as cell viability at 1 uM incubated for 48 hrs by sulforhodamine B assay; settings: NCI-H522, 48 h, read-out: Activity
[14] = system: NCI-H226; experiment: Growth inhibition of human NCI-H226 cells assessed as cell viability at 1 uM incubated for 48 hrs by sulforhodamine B assay; settings: NCI-H226, 48 h, read-out: Activity
[15] = system: HOP-62; experiment: Growth inhibition of human HOP62 cells assessed as cell viability at 1 uM incubated for 48 hrs by sulforhodamine B assay; settings: HOP-62, 48 h, read-out: Activity
[16] = system: EKVX; experiment: Growth inhibition of human EKVX cells assessed as cell viability at 1 uM incubated for 48 hrs by sulforhodamine B assay; settings: read-out: Activity
[17] = system: T47D; experiment: Growth inhibition of human T47D cells assessed as cell viability at 0.1 uM incubated for 48 hrs by sulforhodamine B assay; settings: read-out: Activity
[18] = system: SK-OV-3; experiment: Growth inhibition of human SKOV3 cells assessed as cell viability at 0.1 uM incubated for 48 hrs by sulforhodamine B assay; settings: SK-OV-3, 48 h, read-out: Activity
[19] = system: SK-MEL-5; experiment: Growth inhibition of human SK-MEL-5 cells assessed as cell viability at 0.1 uM incubated for 48 hrs by sulforhodamine B assay; settings: SK-MEL-5, 48 h, read-out: Activity
[20] = system: SK-MEL-28; experiment: Growth inhibition of human SK-MEL-28 cells assessed as cell viability at 0.1 uM incubated for 48 hrs by sulforhodamine B assay; settings: SK-MEL-28, 48 h, read-out: Activity
[21] = system: SNB-19; experiment: Growth inhibition of human SNB19 cells assessed as cell viability at 0.1 uM incubated for 48 hrs by sulforhodamine B assay; settings: SNB-19, 48 h, read-out: Activity
[22] = system: SF-539; experiment: Growth inhibition of human SF539 cells assessed as cell viability at 0.1 uM incubated for 48 hrs by sulforhodamine B assay; settings: SF-539, 48 h, read-out: Activity
[23] = system: UACC-257; experiment: Growth inhibition of human UACC257 cells assessed as cell viability at 0.001 uM incubated for 48 hrs by sulforhodamine B assay relative to control; settings: UACC-257, 48 h, read-out: Activity
[24] = system: Malme-3M; experiment: Growth inhibition of human MALME-3M cells assessed as cell viability at 0.001 uM incubated for 48 hrs by sulforhodamine B assay relative to control; settings: read-out: Activity
[25] = system: HT-29; experiment: Growth inhibition of human HT-29 cells assessed as cell viability at 0.001 uM incubated for 48 hrs by sulforhodamine B assay relative to control; settings: HT-29, 48 h, read-out: Activity
[26] = system: OVCAR-3; experiment: Growth inhibition of human OVCAR3 cells assessed as cell viability at 100 uM incubated for 48 hrs by sulforhodamine B assay; settings: OVCAR-3, 48 h, read-out: Activity
[27] = system: OVCAR-8; experiment: Growth inhibition of human OVCAR8 cells assessed as cell viability at 100 uM incubated for 48 hrs by sulforhodamine B assay; settings: OVCAR-8, 48 h, read-out: Activity
[28] = read-out: LC50 (the source's name)
[29] = read-out: pLC50 (the source's name) (converted)

CC1=C(C(=O)OCc2ccccc2)C(c2ccc3c(c2)OCO3)n2c(nc3ccccc32)N1 (racemic)
GI50 ([1]; read-out: GI50): 340 nM | CC50 [1, 28]: > 100 µM | TGI ([1]; read-out: TGI): > 100 µM | GI50 ([1]; read-out: pGI50 (converted)): 347 nM | CC50 [1, 29]: > 100 µM | TGI ([1]; read-out: pTGI): > 100 µM | GI50 ([2]; read-out: GI50): 340 nM | LC50 ([2]; read-out: LC50): > 100 µM | TGI ([2]; read-out: TGI): > 100 µM | GI50 ([2]; read-out: pGI50 (converted)): 339 nM | LC50 ([2]; read-out: pLC50 (converted)): > 100 µM | TGI ([2]; read-out: pTGI): > 100 µM | GI50 ([3]; read-out: GI50): 690 nM | CC50 [3, 28]: > 100 µM | TGI ([3]; read-out: TGI): > 100 µM | GI50 ([3]; read-out: pGI50 (converted)): 692 nM | CC50 [3, 29]: > 100 µM | TGI ([3]; read-out: pTGI): > 100 µM | GI50 ([4]; read-out: GI50): 550 nM | CC50 [4, 28]: > 100 µM | TGI ([4]; read-out: TGI): > 100 µM | GI50 ([4]; read-out: pGI50 (converted)): 550 nM | CC50 [4, 29]: > 100 µM | TGI ([4]; read-out: pTGI): > 100 µM | viability at 100 µM [5]: 35% | viability at 100 µM [6]: 64% | viability at 1 µM [7]: 33% | viability at 1 µM [8]: 7% | viability at 1 µM [9]: 17% | viability at 1 µM [10]: 32% | viability at 1 µM [11]: 30% | viability at 1 µM [12]: 59% | viability at 1 µM [13]: 3% | viability at 1 µM [14]: 66% | viability at 1 µM [15]: 44% | viability at 1 µM [16]: 41% | viability at 0.1 µM [17]: 93% | viability at 0.1 µM [18]: 97% | viability at 0.1 µM [19]: 98% | viability at 0.1 µM [20]: 93% | viability at 0.1 µM [21]: 95% | viability at 0.1 µM [22]: 92% | viability at 0.001 µM [23]: 88% | viability at 0.001 µM [24]: 94% | viability at 0.001 µM [25]: 98% | viability at 100 µM [26]: -10% | viability at 100 µM [27]: 14%

Reference: ChEMBL document CHEMBL4406880, “Design, synthesis, and bioactivity of dihydropyrimidine derivatives as kinesin spindle protein inhibitors” (Bioorg Med Chem, 2019)
